Results taken from ChEMBL document CHEMBL1124244, “Design and synthesis of a series of combined vasodilator/beta-adrenoceptor antagonists based on 6-arylpyridazinones” (1988).

What was measured:
Felis catus [1] = assay: Intrinsic Sympathomimetic Activity(ISA) determined from the ratio of the maximal compound and isoprenaline induced tachycardia in anesthetized ganglion blocked cats following intravenous administration; assay type: functional
Summary of the method: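 Anaesthetised cats; cephalic vein cannulated; rectal temperature held at 37 °C. Ganglion block with pempidine 5 mg kg⁻¹ iv, then waited for BP and heart rate to stabilise. Heart rate taken from the BP pulse. Isoprenaline tachycardia curve run at 0.01–10 μg kg⁻¹ iv, then a cumulative compound curve in 50% PEG 400, raised to maximal tachycardia. ISA = maximal compound/isoprenaline tachycardia ratio.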

[2] = molecular target: Beta-1 adrenergic receptor (Homo sapiens) (UniProt P08588); conditions: Felis catus
Chain of Beta-1 adrenergic receptor (Homo sapiens) (P08588 whole entry, looked up): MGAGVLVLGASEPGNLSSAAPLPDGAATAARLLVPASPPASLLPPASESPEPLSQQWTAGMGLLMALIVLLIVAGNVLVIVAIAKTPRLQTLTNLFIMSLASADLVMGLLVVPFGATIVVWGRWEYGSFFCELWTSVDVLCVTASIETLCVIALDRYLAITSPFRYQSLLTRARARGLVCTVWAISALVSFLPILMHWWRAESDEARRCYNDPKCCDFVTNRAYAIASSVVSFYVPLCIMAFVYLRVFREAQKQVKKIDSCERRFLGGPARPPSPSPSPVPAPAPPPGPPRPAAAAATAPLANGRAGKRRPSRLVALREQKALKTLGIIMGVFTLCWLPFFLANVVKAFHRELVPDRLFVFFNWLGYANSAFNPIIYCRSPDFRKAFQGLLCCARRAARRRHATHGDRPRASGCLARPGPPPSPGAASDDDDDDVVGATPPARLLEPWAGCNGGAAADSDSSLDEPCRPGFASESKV

Rattus norvegicus [3] = assay: Dose required to produce a fall in blood pressure of 40 mmHg in the anesthetized rat; assay type: functional
Summary of the method: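 Anesthetized normotensive rats dosed by intravenous injection. ED40 (μmol kg⁻¹) is dose lowering blood pressure by 40 mmHg, taken from a dose-response curve. At least three animals, minimum three doses; 95% confidence intervals via Fieller's theorem.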

[4] = molecular target: Adrenergic receptor beta (Homo sapiens) (UniProt P08588+P07550+P13945); assay: Intrinsic Sympathomimetic Activity (ISA) determined from the ratio of the maximal compound and isoprenaline induced tachycardia in anesthetized ganglion blocked cats following intravenous administration; assay type: functional, organism-based; conditions: Felis catus; target entry is the homologue from another species
Summary of the method: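 Ganglion-blocked (pempidine 5 mg kg⁻¹ iv) anesthetized cats at 37 °C; heart rate from blood pressure pulse. Full isoprenaline dose-response (0.01–10 μg kg⁻¹) obtained first. Cannula washed with saline, then cumulative iv dose-response to compound in 50% PEG 400, raised until maximal heart-rate increase. ISA is the ratio of maximal compound-induced to isoprenaline-induced tachycardia.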

Rattus norvegicus [5] = assay: Dose required to produce a 50% increase in blood flow to the autoperfused hindquarters of the anesthetized rat; assay type: functional
Summary of the method: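 Anesthetized normotensive rats with autoperfused hindquarters. Intravenous bolus doses. ED50 (μmol kg⁻¹) is dose giving 50% increase in hindquarter blood flow, read from a dose-response curve. At least three animals at a minimum of three doses; 95% confidence intervals by Fieller's theorem.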

[6] = molecular target: Beta-1 adrenergic receptor (Homo sapiens) (UniProt P08588); assay: Beta-1 adrenergic receptor antagonsim of compound expressed as inhibition of isoprenaline-induced tachycardia in the ganglion-blocked anesthetized cat; assay type: functional; conditions: Felis catus
Summary of the method: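 Ganglion-blocked anesthetized cats (pempidine 5 mg kg⁻¹ iv, left to stabilize; rectal temperature held at 37 °C; heart rate from blood pressure pulse). Compounds given iv via cephalic vein. ID50 is dose for 50% inhibition of standard isoprenaline-induced tachycardia. Percent inhibition logit-transformed; ≥3 animals, ≥3 doses; 95% confidence limits by Fieller's theorem.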

Felis catus [7] = assay: Beta-1-adrenoceptor antagonsim of compound expressed as inhibition of isoprenaline-induced tachycardia in the ganglion-blocked anesthetized cat at 10 uM/Kg dose; assay type: functional

## CC(C)NCC(O)COc1cccc2[nH]ccc12 (stereo unspecified) [PINDOLOL]
Felis catus [1]
  ISA: 0.7

## Cc1ccccc1OCC(O)CNCCC(=O)Nc1ccc(C2=NNC(=O)CC2)cc1 (stereo unspecified)
[2]
  ID50: 1.4 µmol/kg
Rattus norvegicus [3]
  ED40: 9.4 µM/kg
[4]
  ISA: 0.14
Rattus norvegicus [5]
  ED50: 6 µmol/kg

## COCCc1ccc(OCC(O)CNCCC(=O)Nc2ccc(C3=NNC(=O)CC3C)cc2)cc1 (stereo unspecified)
[2]
  ID50: 2 µmol/kg
Rattus norvegicus [3]
  ED40: 3 µM/kg
[4]
  ISA: 0.04
Rattus norvegicus [5]
  ED50: 6 µmol/kg

## C=CCOc1ccccc1OCC(O)CNC(C)C (stereo unspecified)
[2]
  ID50: 0.04 µmol/kg
[4]
  ISA: 0.2

## COc1ccccc1OCC(O)CNCC(=O)Nc1ccc(C2=NNC(=O)CC2)cc1 (stereo unspecified)
[2]
  ID50: 10 µmol/kg
Rattus norvegicus [3]
  ED40: 11.5 µM/kg
[4]
  ISA: 0.42
Rattus norvegicus [5]
  ED50: 4.6 µmol/kg

## Cc1ccccc1OCC(O)CNCC(=O)Nc1ccc(C2=NNC(=O)CC2)cc1 (stereo unspecified)
Rattus norvegicus [3]
  ED40: 6 µM/kg
[6]
  ID50: 9 µmol/kg
[4]
  ISA: 0.55
Rattus norvegicus [5]
  ED50: 2 µmol/kg

## CC1CC(=O)NN=C1c1ccc(NC(=O)CCNCC(O)COc2ccccc2C#N)cc1 (stereo unspecified)
Rattus norvegicus [3]
  ED40: 1 µM/kg
[4]
  ISA: 0.63
Rattus norvegicus [5]
  ED50: 2.3 µmol/kg

## NNc1nncc2ccccc12 [HYDRALAZINE]
Rattus norvegicus [3]
  ED40: 1 µM/kg
Rattus norvegicus [5]
  ED50: 0.6 µmol/kg

## CC1CC(=O)NN=C1c1ccc(NC(=O)CCNCC(O)COc2ccccc2S(C)(=O)=O)cc1.Cl (stereo unspecified)
[2]
  ID50: 4 µmol/kg
Rattus norvegicus [3]
  ED40: 3.9 µM/kg
[4]
  ISA: < 0.3
Rattus norvegicus [5]
  ED50: 2.4 µmol/kg

## COc1ccccc1OCC(O)CNCCC(=O)Nc1ccc(C2=NNC(=O)CC2C)cc1 (stereo unspecified)
[2]
  ID50: 0.7 µmol/kg
Rattus norvegicus [3]
  ED40: 2 µM/kg
[4]
  ISA: 0.48
Rattus norvegicus [5]
  ED50: 3 µmol/kg

## CC1CC(=O)NN=C1c1ccc(NC(=O)CCNCC(O)COc2ccc(CCOCC3CC3)cc2)cc1 (stereo unspecified)
[2]
  ID50: 1 µmol/kg
Rattus norvegicus [3]
  ED40: 2.4 µM/kg
[4]
  ISA: 0.05
Rattus norvegicus [5]
  ED50: 1.6 µmol/kg

## CC1CC(=O)NN=C1c1ccc(NC(=O)CCN)cc1 (stereo unspecified)
Rattus norvegicus [3]
  ED40: 0.2 µM/kg
Rattus norvegicus [5]
  ED50: 0.2 µmol/kg

## CC1CC(=O)NN=C1c1ccc(NC(=O)CCNCC(O)COc2cccc3[nH]ccc23)cc1.Cl (stereo unspecified)
[2]
  ID50: 0.09 µmol/kg
Rattus norvegicus [3]
  ED40: 2.9 µM/kg
[4]
  ISA: 0.46
Rattus norvegicus [5]
  ED50: 4.4 µmol/kg

## CC1CC(=O)NN=C1c1ccc(NC(=O)CCNCC(O)COc2ccccc2N2CCOCC2)cc1 (stereo unspecified)
[2]
  ID50: 0.5 µmol/kg
Rattus norvegicus [3]
  ED40: 3.6 µM/kg
[4]
  ISA: 0.24
Rattus norvegicus [5]
  ED50: 1.8 µmol/kg

## CC(=O)Nc1ccc(C2=NNC(=O)CC2C)cc1 (stereo unspecified)
Rattus norvegicus [3]
  ED40: 0.18 µM/kg
Rattus norvegicus [5]
  ED50: 0.1 µmol/kg

## Cc1cccc(OCC(O)CNCCC(=O)Nc2ccc(C3=NNC(=O)CC3C)cc2)c1C (stereo unspecified)
[2]
  ID50: 0.6 µmol/kg
Rattus norvegicus [3]
  ED40: 2.5 µM/kg
[4]
  ISA: 0.14
Rattus norvegicus [5]
  ED50: 2.4 µmol/kg

## O=C1CCC(c2ccc(NC(=O)CNCC(O)COc3cccc4ccccc34)cc2)=NN1 (stereo unspecified)
Rattus norvegicus [3]
  ED40: 28 µM/kg
[4]
  ISA: 0.1
Rattus norvegicus [5]
  ED50: 1.4 µmol/kg
Felis catus [7]
  Inhibition: 30%

## Cc1ccccc1OCC(O)CNCC(=O)Nc1ccc(C2=NNC(=O)CC2C)cc1 (stereo unspecified)
[2]
  ID50: > 5 µmol/kg
Rattus norvegicus [3]
  ED40: <2 µM/kg
Rattus norvegicus [5]
  ED50: 2.7 µmol/kg

## N#Cc1ccccc1OCC(O)CNCC(=O)Nc1ccc(C2=NNC(=O)CC2)cc1 (stereo unspecified)
Rattus norvegicus [3]
  ED40: 30 µM/kg
[4]
  ISA: 0.55
Rattus norvegicus [5]
  ED50: 14 µmol/kg

## CC1CC(=O)NN=C1c1ccc(NC(=O)CNCC(O)COc2ccccc2C#N)cc1 (stereo unspecified)
[2]
  ID50: > 8 µmol/kg
Rattus norvegicus [3]
  ED40: 2 µM/kg
[4]
  ISA: 0.53
Rattus norvegicus [5]
  ED50: 0.9 µmol/kg

## Cc1ccccc1OCC(O)CNCCC(=O)Nc1ccc(C2=NNC(=O)CC2C)cc1 (stereo unspecified)
Rattus norvegicus [3]
  ED40: 0.5 µM/kg
[4]
  ISA: 0.59
Rattus norvegicus [5]
  ED50: 2 µmol/kg

## CC(C)(C)NCC(O)COc1ccccc1-c1ccc(NN)nn1 (stereo unspecified) [PRIZIDILOL]
[2]
  ID50: 0.06 µmol/kg
Rattus norvegicus [3]
  ED40: 14 µM/kg
[4]
  ISA: 0.2
Rattus norvegicus [5]
  ED50: 10 µmol/kg

## COc1ccccc1OCC(O)CNCCC(=O)Nc1ccc(C2=NNC(=O)CC2)cc1 (stereo unspecified)
[2]
  ID50: 0.7 µmol/kg
Rattus norvegicus [3]
  ED40: 11 µM/kg
[4]
  ISA: 0.6
Rattus norvegicus [5]
  ED50: 4.3 µmol/kg

## Br.CC1CC(=O)NN=C1c1ccc(NC(=O)CCNCC(O)COc2ccccc2)cc1 (stereo unspecified)
Rattus norvegicus [3]
  ED40: 0.6 µM/kg
[4]
  ISA: 0.86
Rattus norvegicus [5]
  ED50: 1.5 µmol/kg

## N#Cc1ccccc1OCC(O)CNCCC(=O)Nc1ccc(C2=NNC(=O)CC2)cc1 (stereo unspecified)
[2]
  ID50: > 1 µmol/kg
Rattus norvegicus [3]
  ED40: 3.5 µM/kg
Rattus norvegicus [5]
  ED50: 1.7 µmol/kg

## Nc1ccc(-c2ccc(O)nn2)cc1
Rattus norvegicus [3]
  ED40: 1 µM/kg
Rattus norvegicus [5]
  ED50: 20 µmol/kg

## CC(=O)Nc1ccc(C2=NNC(=O)CC2)cc1
Rattus norvegicus [3]
  ED40: 1 µM/kg
Rattus norvegicus [5]
  ED50: 4 µmol/kg

## COc1ccccc1OCC(O)CNCC(=O)Nc1ccc(C2=NNC(=O)CC2C)cc1 (stereo unspecified)
[2]
  ID50: 2.6 µmol/kg
Rattus norvegicus [3]
  ED40: <4 µM/kg
[4]
  ISA: 0.37
Rattus norvegicus [5]
  ED50: 3 µmol/kg
